Only some compounds are listed: those with a hit (about 1.1% of all), similar ones and a draw of the others.
PglD inh – inhibitors of Campylobacter jejuni PglD acetyltransferase; AID 602405; inhibition, % at 12.5 µM; purified PglD enzyme, DTNB colorimetric CoA detection; 0.098% of 360,000 active; in the data active = inhibition above about 16%, passing the limit was not always enough
miR122 inh – miR-122 inhibition in Huh7 cells | Huh7 miR-122 Renilla luciferase sensor, 48 h; neutral wells = 0, positive control = 100 | activation (reporter increase), % at 12.5 µM | AID 602342 | 0.3% of 340,000 active;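 active = mean replicate activation score at least 90 and every replicate individually at or above 90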;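 also: higher luciferase means less miR-122 activity so hits act as miR-122 inhibitors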
Cneo AK release – Cryptococcus neoformans lysis via adenylate kinase release; AID 651654; C. neoformans lysis, adenylate kinase release luminescence, 4 h; normalised: neutral wells 0, clomiphene wells 100; lysis activity, % at 15 µM; 0.2% of 360,000 active;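 active = mean lysis activity across replicates of at least 80%, whatever share of replicates individually reach that level; inactive = mean lysis activity below 80%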
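Signal: Adenylate kinase release luminescence | Assay system: Log-phase Cryptococcus neoformans yeast cells | Input: Cells at 5 × 10^6 per mL | Buffer or medium: Fresh YPD growth medium | Compound: Single dose | Schedule: Static 4 h at 37 °C with compound, 1 h detection | Controls: Clomiphene | Read-out: Luminescence rise reflecting yeast cell lysis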
CAL PDZ FP-1 – blocks peptide binding to human CAL PDZ domain; AID 504414; 0.02% of 330,000 active; purified CAL PDZ, TMR-peptide fluorescence polarization, 1 h; inhibition, % at 20 µM; Q9HD26;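 active = highest replicate inhibition of at least 40%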;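 also: plate controls were DMSO neutral control wells for no effect and unlabeled competitor peptide control wells for full effect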
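Material: tagged CAL PDZ domain; buffer or medium: 25 mM sodium phosphate pH 7.4, 150 mM NaCl, TCEP, IgG, Thesit; compound dosing: single point, 20 µM; schedule: 1 h incubation at room temperature before polarization reading; measured by: FP readout, S and P plane fluorescence; read-out basis: percent inhibition from loss of millipolarization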
CAL PDZ FP-2 – blocks peptide binding to the human CAL PDZ domain; Q9HD26; purified CAL PDZ, TMR-peptide fluorescence polarization, 1 h; inhibition, % at 24.9 µM; 0.92% of 300,000 active; AID 602252;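 active = mean inhibition of at least 30% with at least half of replicates also reaching 30%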;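 also: 0% = DMSO neutral control and 100% = excess unlabeled competitor peptide PRC23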
Numbers without * were called inactive; . = no result given; [ ] = dose if it differs, or a comment.

SMILES	PglD inh	miR122 inh	Cneo AK release	CAL PDZ FP-1	CAL PDZ FP-2
CS(=O)(=O)Nc1ccc(C2=NN(C(=O)c3ccco3)C(c3ccco3)C2)cc1 (stereo unspecified)	1	-1	-1	-2	33*
Nc1c(N(CCC2=CCCCC2)C(=O)COc2ccc(F)cc2)c(=O)[nH]c(=O)n1Cc1ccccc1	7	.	1	-2	12
C[C@H](CO)N1C[C@H](C)[C@@H](CN(C)S(=O)(=O)c2ccc(Cl)cc2)Oc2c(NS(=O)(=O)c3ccc(F)cc3)cccc2C1=O	-1	12[16.7 µM]	127*	.	.
O=C(C[C@H]1C[C@@H]2c3cc(NC(=O)CC4CC4)ccc3O[C@@H]2[C@@H](CO)O1)NCc1cccc(F)c1	4	1[16.7 µM]	91*	.	.
O=C(c1cccc(S(=O)(=O)NCc2ccccc2)c1)N1CCN(c2ccccc2)CC1	0	.	0	-1	2
O=C(NCCN1CCNCC1)c1ccccc1O	-7	-8	0	.	.
C[C@@H]1CN([C@H](C)CO)C(=O)Cc2cc(NC(=O)Nc3cccc4ccccc34)ccc2O[C@@H]1CN(C)C(=O)Nc1cccc2ccccc12	4	99*[16.7 µM]	-5	.	.
Cc1ccc(C)c(S(=O)(=O)Nc2ccc(S(=O)(=O)Nc3ncccn3)cc2)c1	-7	-14	-3	0	-5
CO[C@H]1CC[C@H]2CCOc3c(C#N)cccc3C(=O)N(C)C[C@@H](C)C(=O)N(C)C[C@H]1O2	6	.	88*	.	.
Cc1c(N)cccc1-n1cnnn1	.	4	.	-3	-2
C=CCNC(=S)NCc1ccccc1OC	.	.	.	0	70*
COCC#Cc1ccc2c(c1)O[C@@H](CN(C)CC1CCOCC1)[C@@H](C)CN([C@@H](C)CO)S2(=O)=O	0	-1[16.7 µM]	12	.	.
COC(=O)CNc1cccc(C(F)(F)F)c1	0	-7	6	17	75*
COc1ccc(C(=O)NNC(=O)CCn2nnc(-c3ccc(Cl)cc3)n2)cc1OC	.	.	.	-1	-3
CN(C(=O)COC(=O)c1ccc(S(=O)(=O)N2CCOCC2)cc1)C1CCCCC1	.	.	.	0	2
COc1ccc(N(C(=O)c2ccco2)S(=O)(=O)c2cc(Cl)c(Cl)cc2Cl)cc1	.	134*	.	-2	.
O=C(N/N=C/c1ccc(Cl)s1)C(O)c1ccccc1 (stereo unspecified)	2	123*	0	0	.
CCOC(=O)N1CCN(C(=O)c2sc3nc(-c4ccc(F)cc4)cn3c2C)CC1	0	-13	0	-1	-1
O=C1c2ccccc2-c2onc3ccc(NCc4ccco4)c1c23	0	-12	-1	12	0
COCCCn1c(=O)c2sccc2n2c(CCCC(=O)NCc3ccc(F)cc3)nnc12	-4	-4	0	-3	-5
COc1ccc(-n2c(CNC(=O)COc3ccccc3)n[nH]c2=S)cc1	.	-6	.	0	41*
CCOc1ccc(N2C(=O)Nc3ccccc3C2(O)C(=O)NCc2ccc3c(c2)OCO3)cc1 (stereo unspecified)	-4	171*	-1	-3	-2
CCOC(=O)Cc1nnc(Nc2cccc(C)c2)c2ccccc12	.	5	.	-1	-7
C[C@@H]1CN([C@H](C)CO)C(=O)c2cc(N(C)C)ccc2O[C@@H]1CN(C)S(=O)(=O)c1ccc(Cl)cc1	4	98*[16.7 µM]	-3	.	.
CCOc1ccccc1N1CCN(C(=O)c2ccccc2SCC(=O)N2CCCC2)CC1	1	3	1	-2	-3
SMILES	PglD inh	miR122 inh	Cneo AK release	CAL PDZ FP-1	CAL PDZ FP-2
COc1ccc(NC(=O)Nc2ccc3c(c2)C(=O)N([C@H](C)CO)C[C@H](C)[C@@H](CN(C)C(=O)CCC(F)(F)F)OCCCC[C@@H](C)O3)cc1	1	2[16.7 µM]	0	.	.
COc1ccc(NC(=O)Nc2ccc3c(c2)C(=O)N([C@@H](C)CO)C[C@H](C)[C@H](CN(C)S(=O)(=O)c2ccc(OC)cc2)O3)cc1	2	-20[16.7 µM]	-1	.	.
O=C(Nc1c2c(nn1-c1cccc(Cl)c1)CS(=O)(=O)C2)c1ccc2c(c1)OCO2	5	-1	-1	-3	2
CC1CCCCN1C(=O)COc1ccc(F)cc1 (stereo unspecified)	.	.	.	-1	44*
CO[C@@H]1CN(C)C(=O)c2cc(NC(=O)Nc3cc(F)ccc3F)ccc2OC[C@@H](C)N(C)C[C@@H]1C	1	11[16.7 µM]	-1	.	.
C[C@H](CO)N1C[C@H](C)[C@H](CN(C)Cc2ccc(C(=O)Nc3ccccc3N)cc2)Oc2ccc(NS(=O)(=O)c3cccs3)cc2CC1=O	1	104*[16.7 µM]	-3	.	.

Bioassay records deposited in PubChem by Broad Institute.
